Test [1] in a line: OD615 S. cerevisiae growth inhibition, permissive medium, pilot counter-assay, permissive growth control for S. cerevisiae lifespan shortening project (AID 705;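 active means growth inhibition above 25% in both replicates, a cutoff set 3 SD above the mean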). As to conditions: OD615, 24 h, at 10 µM, hits give high values. In a few lines: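 Material: engineered DeaD yeast; Compound: one dose 10 µM, DMSO 0.25% final; Detection: absorbance (optical density) at 615 nm; Buffer or medium: permissive raffinose/galactose medium; Timing: 24 h exposure, 30 °C.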

The nature of test [2]: Restrictive medium S. cerevisiae growth inhibition, OD615, pilot screen of yeast lifespan reduction project, restrictive growth control (AID 706;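 active means growth inhibition above a set limit, 3 SD over mean compound inhibition, in both replicates, cut at about 43% in these data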;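 further: modified DeaD lifespan yeast strain shifted to restrictive glucose medium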). As to conditions: OD615, 48 h, at 10 µM, hits give high values. In a few lines: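 Buffer or medium: restrictive glucose medium (CSMM-D); test system: modified S. cerevisiae; doses: single dose of 10 µM compound final, 0.25% DMSO; schedule: 48 h compound exposure at 30 °C; detection: absorbance (optical density) measured at 615 nm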

A short description of test [3]: viability gain of MRP-1-high H69AR cells under doxorubicin, pilot screen, MRP-1 activator project, CellTiter-Glo, duplicate (AID 807;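 active means viability increase at or above a cutoff of the median across tested compounds plus 3 SD, cut at about 8.5% in these data, passing the limit was not always enough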;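 further: compound pretreatment 18-22 h then 72 h combined with doxorubicin; 0% = doxorubicin alone and 100% = vehicle without doxorubicin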). As to conditions: H69AR viability with doxorubicin, CellTiter-Glo luminescence; at 10 µM; hits give high values. Background: Cellular ATP, detected with luciferase, serves as a proxy for viable cell number.
Test [4] is described as follows: growth suppression of beta-catenin knockout HCT116, pilot screen, human colon tumor cells (AID 823;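 active means cell viability at or below a set limit in both duplicate runs, the limit being the all-compound median minus 4 SD, cut at about 23% in these data, passing the limit was not always enough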;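 further: 0% = wells killed by 20 µM Hyamine and 100% = untreated DMSO cell wells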). As to conditions: CellTiter-Glo, 60 h, at 10 µM, hits give low values.
Test [5] can be described thus: growth suppression of PTEN-deleted HCT116, pilot screen, cell-based, HCT116 clonal line, CellTiter-Glo (AID 824;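 active means viability at or below 27.92% in each of two runs, the all-compound median minus 4 SD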;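 further: 0% = 20 µM Hyamine control and 100% = vehicle cell control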). As to conditions: 60 h, at 10 µM, hits give low values.
The nature of test [6]: inhibitors of the yeast RAM network, pilot screen, dse1pr::URA3 reporter, 5-FOA selection (AID 869;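 active means inhibition over a set limit, the all-compound mean plus 3 SD, in both replicate runs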;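 further: 0% = DMSO wells with no growth and 100% = 10 µM 1-NA-PP1 with full growth; RAM network block rescues cells from 5-FOA so hits raise OD615 growth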). As to conditions: S. cerevisiae dse1pr::URA3 5-FOA growth, OD615, 2 d; at 10 µM; hits give high values; strain carries analog-sensitive mutant Cbk1 kinase.
Test [7] is described as follows: RAM signaling pathway blockade in yeast – S. cerevisiae, Pdr1DBD-CYC8 efflux-inhibited sensitized strain, primary screen (AID 1298).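 Further: 0% = DMSO untreated cells without growth and 100% = 10 µM 1-NA-PP1 full growth; higher means more yeast growth rescued from 5-FOA killing.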 The settings on record: S. cerevisiae cbk1-as DSE1-URA3 strain, 5-FOA growth OD615, 2 d; at 50 µM; hits give high values.

Unmarked numbers belong to inactive results. Inconclusive results are not listed. Active and inactive are the calls of the source.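 How the source made its calls, unless noted: active means RAM network inhibition above 8.4% in each of two replicates, 3 SD over the compound average; inconclusive means above 8.4% inhibition in only one replicate; inactive means 8.4% inhibition or less in each replicate.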

These results are taken from PubChem BioAssay.

Regarding `N#Cc1cccc(NC(=O)NCCc2c[nH]c3ccccc23)c1`, the growth inhibition in test [1] was -17.4%; in test [2] it was 1.5%. In addition, the viability increase in test [3] was -4.55%. For the same compound, the viability was 93.1% in test [4] and 90.2% in test [5]. In addition, the inhibition in test [6] is -0.125%. The RAM network inhibition in test [7] is 4.4%.
Consider `O=S(=O)(c1cccs1)n1nnc2ccccc21`, for which the growth inhibition in test [1] was -1.66%; in test [2], -8.55%. Also, the viability increase in test [3] is -0.18%. For the same compound, the figures for the viability in test [4] and in test [5] were 103% and 105%, respectively. Also, in test [6], the inhibition was 1.33%. Moreover, in test [7], the RAM network inhibition is 0.48%.
On to `Clc1ccc(-n2ncc3c(N4CCCCCC4)ncnc32)cc1`, for which the values for the growth inhibition in test [1] and in test [2] were 1.26% and -16.7%, respectively. Besides, the viability increase in test [3] is -0.56%. In addition, the figures for the viability in test [4] and in test [5] were 83.5% and 78.5%, respectively. In addition, the inhibition in test [6] was -0.14%. The RAM network inhibition in test [7] was 8.42%.
For `Cc1cc(S(=O)(=O)N2CCN(c3ccc(F)cc3)CC2)c(C)s1`, the figures for the growth inhibition in test [1] and in test [2] were -13.9% and -7.43%, respectively. The viability increase in test [3] was -3.11%. In addition, the results for the viability in test [4] and in test [5] were 60.9% and 60.3%, respectively. The inhibition in test [6] is 1.69%. Besides, the RAM network inhibition in test [7] is 9.84%.
`CCOC(=O)C1C(=O)CC(C)(O)C(C(=O)OCC)C1/C=C/c1ccccc1` (stereo unspecified): the growth inhibition is -4.58% in test [1] and 2.66% in test [2]. The viability increase in test [3] was -3.71%. For the same compound, the viability in test [4] is 94.4%; in test [5] it was 83.1%. Further, the inhibition in test [6] is 0.605%. For the same compound, in test [7], the RAM network inhibition was 7.42%.
As for `O=C1c2ccccc2C(=O)N1CSc1ncccn1`, the growth inhibition in test [1] was 0.27%; in test [2], -7.91%. Besides, the viability increase in test [3] is -3.86%. Besides, the figures for the viability in test [4] and in test [5] were 87.4% and 89.7%, respectively. Further, the inhibition in test [6] was 1.09%. Also, the RAM network inhibition in test [7] was 2.25%.
In the case of `ON1C(c2ccc(Cl)cc2Cl)N(O)[C@H]2CCCC[C@H]21` (stereo partly specified), the growth inhibition in test [1] was -6.31%; in test [2], -5.43%. Further, the viability increase in test [3] is -1.27%. Further, the values for the viability in test [4] and in test [5] were 101% and 100%, respectively. In addition, the inhibition in test [6] was 1.35%. Also, the RAM network inhibition in test [7] was 4.97%.
As for `COc1ccc(N2CSC3=C(C#N)C(c4cc(OC)c(OC)cc4OC)CC(=O)N3C2)c(OC)c1` (stereo unspecified), the growth inhibition in test [1] is -2.5%; in test [2], 31.1%. In addition, the viability increase in test [3] is -5.15%. Besides, the viability in test [4] is 71.6%; in test [5], 76.7%. In test [6], the inhibition is 1.16%. The RAM network inhibition in test [7] was 2.63%.
Turning to `COc1ccc(NC(=O)C2CCCNC2)cc1OCC(C)C` (stereo unspecified), the growth inhibition was -15.2% in test [1] and -19.2% in test [2]. In test [3], the viability increase is -1.5%. The viability was 98.4% in test [4] and 97% in test [5]. Moreover, the inhibition in test [6] is 1.75%. The RAM network inhibition in test [7] was 2.92%.
In the case of `COc1ccc(C2C(C#N)=C(N)Oc3n[nH]c(C)c32)cc1Cn1nnc2ccccc21` (stereo unspecified), the growth inhibition is 2.33% in test [1] and -0.6% in test [2]. In addition, the viability increase in test [3] is -5.95%. In addition, the viability is 75.7% in test [4] and 77.9% in test [5]. For the same compound, in test [6], the inhibition was 1.26%. Moreover, the RAM network inhibition in test [7] was 7.2%.
`COc1ccc(S(=O)(=O)NCCSc2ccc(C)cc2)cc1OC`: the growth inhibition was 1.08% in test [1] and 1.66% in test [2]. Further, in test [3], the viability increase is -2.26%. Moreover, the viability in test [4] is 85.8%; in test [5] it was 86.1%. The inhibition in test [6] is 1.18%. In addition, in test [7], the RAM network inhibition was 2.65%.
Take `CCOCCCNC(=O)c1cn(C)c2ccc(S(=O)(=O)N(C)C3CCCCC3)cc2c1=O`: the results for the growth inhibition in test [1] and in test [2] were -5.04% and -14.3%, respectively. Besides, the viability increase in test [3] was -4.93%. In addition, the viability was 108% in test [4] and 101% in test [5]. Moreover, in test [6], the inhibition is 0.93%. In addition, the RAM network inhibition in test [7] was -0.73%.
With `COc1ccc(-c2noc(Cc3ccccc3OC)n2)cc1`, the growth inhibition in test [1] is -15.1%; in test [2], -10.5%. In addition, in test [3], the viability increase was 1.93%. The values for the viability in test [4] and in test [5] were 94% and 83.7%, respectively. Moreover, the inhibition in test [6] was 1.83%. For the same compound, the RAM network inhibition in test [7] is 1.94%.
Regarding `COc1ccc(-n2c(Cn3c(=O)sc4ccccc43)nnc2SCC(=O)N2CCCCC2)cc1`, the growth inhibition in test [1] is 3.02%; in test [2] it was 19.9%. The viability increase in test [3] is -0.89%. Moreover, the viability in test [4] is 99.6%; in test [5], 96.5%. Further, the inhibition in test [6] was 0.19%. Further, the RAM network inhibition in test [7] is 6.13%.
With `COC(=O)c1ccc(C)c(NS(=O)(=O)c2ccc(OC)cc2)c1`, the growth inhibition in test [1] was -0.83%; in test [2] it was -23.9%. For the same compound, in test [3], the viability increase is -5.33%. The viability in test [4] was 16.6% (active); in test [5], 20.5% (active). For the same compound, the inhibition in test [6] is 2.15%. Moreover, the RAM network inhibition in test [7] was 9.79%.
Turning to `CCc1ccc(NC(=O)c2ccc3c(c2)C(=O)N(Cc2ccco2)C3=O)cc1`, the growth inhibition in test [1] is -3.35%; in test [2], 7.26%. Moreover, in test [3], the viability increase was -2.41%. In addition, the viability in test [4] is 93.6%; in test [5] it was 89.6%. Moreover, the inhibition in test [6] is 0.185%. Besides, the RAM network inhibition in test [7] was 1.5%.
Turning to `Cc1nnc(SCc2ccc(Cl)cc2Cl)[nH]c1=O`, the growth inhibition is -11.1% in test [1] and 1.19% in test [2]. For the same compound, the viability increase in test [3] was 0.05%. In addition, the viability is 104% in test [4] and 99.1% in test [5]. The inhibition in test [6] is 0.42%. Also, the RAM network inhibition in test [7] is 4.49%.
`COc1ccc(C2CCCN2C(=O)Nc2ccc(F)cc2)cc1OC` (stereo unspecified): the growth inhibition in test [1] was -6.66%; in test [2], -5.24%. Further, the viability increase in test [3] is 1.33%. Further, the viability is 98.8% in test [4] and 88.2% in test [5]. Further, in test [6], the inhibition is 2.6%. The RAM network inhibition in test [7] was 3.45%.

As a reminder, the viability is a read-out of living cells in per cent, often relative to untreated cells. One may read the inhibition as the change of the read-out against control, counted positive when it falls.
